In paper PMC9366947 (ACS Omega, 2022):
Marks after values point to notes of the source that are not given here.

Legend:
[1] = Thermodynamic equilibrium solubility in water and other solvents; assay type: physicochemical; conditions: spectroscopic method
Partition coefficient = assay type: physicochemical; conditions: n-octanol/water, shake flask
Outline: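 Miniaturised shake flask. Octanol stock (1000 μg/mL) mixed with presaturated n-octanol and presaturated water, shaken overnight at 500 rpm, then centrifuged 20 min at 16 000 RCF. Both layers read by UV absorbance at 300 nm against calibration curves; run in triplicate.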

Kinetic = assay type: physicochemical; conditions: water, 37 °C
[2] = Oral dose pharmacokinetics; assay type: in vivo, Sprague–Dawley rats; conditions: rat; for AUC(0-t) / Kp / Kp at 24 h / Cmax: male, Sprague-Dawley, po, 2 mg/kg; for Kp / Kp at 24 h: brain/plasma; for Cmax (brain): oral 2 mg/kg, Table 1
Outline: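 Adult male Sprague–Dawley rats, cassette dosing by oral gavage at 2.0 mg/kg (0.4 mg/mL in 0.25% methyl cellulose/water), n=3 per time point (15 min, 40 min, 2 h, 6 h, 24 h). Under ketamine/xylazine i.p., blood taken by cardiac puncture and brains collected. Brain homogenised in methanol; plasma and brain extracts cleaned up by solid-phase extraction and quantified by UPLC–MS/MS. Values are means.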

[3] = system: pentylenetetrazol-induced clonic and tonic convulsions in mice; assay: PTZ seizures after oral dosing in mice; assay type: in vivo, C57BL/6N mice; conditions: for peak time of efficacy / effect on latency to produce convulsions: 10 mg/kg oral, 70 mg/kg PTZ; for effect on latency to produce convulsions: 2 to 8 h after dosing; for lethality/number tested, 2 h: 2 h pretreatment; for lethality/number tested, 2 h / lethality/number tested, 4 h / lethality/number tested, 8 h: 60 min observation
Outline: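 Male C57BL/6N mice dosed orally (1% carboxymethylcellulose, 10 mL/kg). After the pretreatment interval, PTZ 70 mg/kg s.c. in 0.9% NaCl. Lethality and latency to death recorded over 60 min. Deaths compared with the vehicle + PTZ group by Fisher's exact test; n=6–7 per group.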

[4] = oral, 4 h pretreatment, PTZ 70 mg/kg
[5] = oral, 8 h pretreatment, PTZ 70 mg/kg

SMILES | improvement in water solubility, salt form vs free base [1] | log P (Partition coefficient) | persistence in solution state (supersaturation) vs free base (Kinetic) | AUC(0-t) ([2]; brain) | Kp [2] | Kp at 24 h [2] | AUC(0-t) ([2]; plasma) | Cmax ([2]; plasma) | Cmax (brain) [2] | peak time of efficacy [3] | effect on latency to produce convulsions [3] | lethality/number tested, 2 h ([3]; oral, PTZ 70 mg/kg) | latency to death, 4 h [3, 4] | lethality/number tested, 4 h [3, 4] | latency to death, 8 h [3, 5] | lethality/number tested, 8 h [3, 5]
C#Cc1ccc2c(c1)C(c1ccccn1)=NCc1c(-c3cnco3)ncn1-2.Cl [KRM-II-81·HCl, 2-(8-Ethynyl-3-(oxazol-5-yl)-4H-benzo[f]imidazo[1,5-a][1,4]diazepin-6-yl)pyridin-1-ium Chloride] | Approximately 13 fold | 0.53 ± 0.06 | remain in the solution state for a longer period of time | 2.66 µM·h | 0.52 | 1 | 2.66 µM·h | 1320 nM | 689.1 nM | about 2 h | approximately a doubling of the latency to produce convulsions | 0/6 ^a | 15.68 s | 1/6 | 43.00 s | 1/6
C#Cc1ccc2c(c1)C(c1ccccn1)=NCc1c(-c3cnco3)ncn1-2 [KRM-II-81, 5-(8-Ethynyl-6-(pyridin-2-yl)-4H-benzo[f]imidazo[1,5-a][1,4]diazepin-3-yl)oxazole] |  | 1.763 ± 0.12 |  | 2.69 µM·h | 0.32 | 0.77 | 3.59 µM·h | 1830 nM | 594.2 nM | about 2 h | approximately a doubling of the latency to produce convulsions | 0/6 ^a |  | 0/6 ^a |  | 0/6 ^a
